Assay results as given in ChEMBL document CHEMBL1147575, “Novel inhibitors of fatty acid oxidation as potential metabolic modulators” (Bioorg Med Chem Lett, 2004).

How the values were obtained:
Rattus norvegicus [1] = organism: Rattus norvegicus; assay: Inhibition of 1-14C]palmitoyl-CoA oxidation in rat heart mitochondria at 100 uM concentration; type: functional
Summary of the method: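 Single-point screen at 100 µM: percent inhibition of 1-14[C]-palmitoyl-CoA oxidation in rat heart mitochondria. 95% confidence limits generally ±15% of the mean.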

Rattus norvegicus [2] = organism: Rattus norvegicus; assay: Inhibition of 1-14C]palmitoyl-CoA oxidation in rat heart mitochondria.; type: functional
Summary of the method: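 Rat heart mitochondria; substrate 1-14[C]-palmitoyl-CoA, oxidation measured. Tested at 6 concentrations; IC50 from non-linear regression curve fit, mean of n=3. Run only for compounds giving ≥50% inhibition at 100 µM.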

Homo sapiens = organism: Homo sapiens; assay: Amount of parent compound remaining after incubation with human liver microsomes for 30 min.; type: functional
Summary of the method: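 Human liver microsome (liver S-9) incubation for 30 min; read-out is percent of parent drug remaining.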

[3] = Oral bioavailability in rat after oral administration at 13 mg/kg dose; type: ADME, organism-based; conditions: in vivo
Summary of the method: (§1)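 Rats dosed orally, single dose per compound (9.7–13 mg/kg). Preliminary PK: oral bioavailability (%F), AUC (ng·hr/mL) and t1/2 (h) derived; values are average of n=3.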

[4] = Area under curve in rat after oral administration at 13 mg/kg dose; type: ADME, organism-based; design: dose 13 mg/kg, route oral; conditions: in vivo; summary of the method: as §1
[5] = Half life period in rat after oral administration at 13 mg/kg dose; type: ADME, organism-based; design: dose 13 mg/kg, route oral; conditions: in vivo; summary of the method: as §1
[6] = AUC in rat after oral administration at 11.2 mg/kg dose; type: ADME, organism-based; design: dose 11.2 mg/kg, route oral; conditions: plasma; summary of the method: as §1
[7] = Oral bioavailability in rat after oral administration at 11.2 mg/kg dose; type: ADME, organism-based; conditions: in vivo; summary of the method: as §1
[8] = Half life period in rat after oral administration at 11.2 mg/kg dose; type: ADME, organism-based; design: dose 11.2 mg/kg, route oral; conditions: in vivo; summary of the method: as §1
[9] = AUC in rat after oral administration at 9.7 mg/kg dose; type: ADME, organism-based; design: dose 9.7 mg/kg, route oral; conditions: plasma; summary of the method: as §1
[10] = Half life period in rat after oral administration at 9.7 mg/kg dose; type: ADME, organism-based; design: dose 9.7 mg/kg, route oral; conditions: in vivo; summary of the method: as §1
[11] = Oral bioavailability in rat after oral administration at 9.7 mg/kg dose; type: ADME, organism-based; conditions: in vivo; summary of the method: as §1
[12] = AUC in rat after oral administration at 10.5 mg/kg dose; type: ADME, organism-based; design: dose 10.5 mg/kg, route oral; conditions: plasma; summary of the method: as §1
[13] = Half life period in rat after oral administration at 10.5 mg/kg dose; type: ADME, organism-based; design: dose 10.5 mg/kg, route oral; conditions: in vivo; summary of the method: as §1
[14] = Oral bioavailability in rat after oral administration at 10.5 mg/kg dose; type: ADME, organism-based; conditions: in vivo; summary of the method: as §1

| SMILES | IC50 (Rattus norvegicus [2]) [µM] | inhibition (Rattus norvegicus [1]) [%] | Remaining (Homo sapiens) [%] | also measured |
| --- | --- | --- | --- | --- |
| Cc1cccc(C)c1NC(=O)CN1CCN(CC(O)COc2ccc3oc(-c4ccccc4)nc3c2)CC1 (centres undefined) | 23 | 70 | 15 |  |
| Cc1nc2cc(OCC(O)CN3CCN(CC(=O)Nc4c(C)cccc4C)CC3)ccc2o1 (centres undefined) |  | 34 |  |  |
| Cc1cccc(C)c1NC(=O)CN1CCN(CC(O)COc2ccc3oc(-c4cccc(C(F)(F)F)c4)nc3c2)CC1 (centres undefined) | 13 | 82 | 6 |  |
| CCCc1nc2cc(OCC(O)CN3CCN(CC(=O)Nc4c(C)cccc4C)CC3)ccc2s1 (centres undefined) | 20 | 70 | 15 |  |
| Cc1cccc(C)c1NC(=O)CN1CCN(CC(O)COc2ccc3ncsc3c2)CC1 (centres undefined) |  | 3 |  |  |
| Cc1nc2cc(OC[C@H](O)CN3C[C@@H]4C[C@H]3CN4CC(=O)Nc3c(C)cccc3C)ccc2s1 |  | 26 |  |  |
| Cc1nc2ccc(OCC(O)CN3CCN(CC(=O)Nc4c(C)cccc4C)CC3)cc2s1 (centres undefined) |  | 3 |  |  |
| Cc1nc2cc(OC[C@@H](O)CN3CCN(CC(=O)Nc4c(C)cccc4C)CC3)ccc2s1 |  | 47 | 35 |  |
| Cc1nc2cc(OC[C@H](O)CN3CC4CC3CN4CC(=O)Nc3c(C)cccc3C)ccc2s1 (some centres undefined) |  | 40 |  |  |
| Cc1cccc(C)c1NC(=O)CN1CCN(CC(O)COc2ccc3oc(-c4ccc(C(F)(F)F)cc4)nc3c2)CC1 (centres undefined) | 8 | 89 | 40 |  |
| Cc1nc2cc(OCCCN3CCN(CC(=O)Nc4c(C)cccc4C)CC3)ccc2s1 |  | 38 | < 30 |  |

More lines, main results first:

| IC50 (Rattus norvegicus [2]) [µM] | SMILES | inhibition (Rattus norvegicus [1]) [%] | Remaining (Homo sapiens) [%] | also measured |
| --- | --- | --- | --- | --- |
| 2 | Cc1nc2cc(OC[C@H](O)CN3CCN(CC(=O)Nc4c(C)cccc4C)C[C@H]3C)ccc2s1 |  | < 10 |  |
| 4 | Cc1nc2cc(OC[C@H](O)CN3CCN(CC(=O)Nc4c(C)cccc4C)CC3)ccc2s1 |  | < 27 |  |
| 0.023 | Cc1nc2cc(OC[C@H](O)CN3CC(C)N(CC(=O)Nc4c(C)cccc4C)CC3C)ccc2s1 (some centres undefined) |  | < 10 |  |
| 5 | Cc1nc2cc(OC[C@@H](O)CN3CCN(CC(=O)Nc4c(C)cccc4C)C[C@@H]3C)ccc2s1 |  | < 30 |  |
| 10 | Cc1nc2cc(OCC(O)CN3CCN(CC(=O)Nc4c(C)cccc4C)CC3)ccc2s1 (centres undefined) | 88 | 50 | bioavailability [3]: 45%; AUC [4]: 1260 ng·h/mL; half-life [5]: 180 min |
| 0.45 | Cc1nc2cc(OCC(O)CN3CCN(CC(=O)Nc4c(C)cccc4C)CC3(C)C)ccc2s1 (centres undefined) |  | < 10 |  |
| 10 | Cc1nc2cc(OC[C@@H](O)CN3CCN(CC(=O)Nc4c(C)cccc4C)C[C@H]3C)ccc2s1 |  | < 10 |  |
| 0.07 | Cc1nc2cc(OC[C@H](O)CN3C(C)CN(CC(=O)Nc4c(C)cccc4C)CC3C)ccc2s1 (some centres undefined) |  | 21 | AUC [6]: 128 ng·h/mL; bioavailability [7]: 11%; half-life [8]: 210 min |
| 13 | CCc1nc2cc(OCC(O)CN3CCN(CC(=O)Nc4c(C)cccc4C)CC3)ccc2s1 (centres undefined) | 75 | 29 |  |
| 2.5 | Cc1nc2cc(OC[C@@H](O)CN3C(C)CN(CC(=O)Nc4c(C)cccc4C)CC3C)ccc2s1 (some centres undefined) |  | < 30 |  |
| 0.2 | Cc1nc2cc(OC[C@H](O)CN3CCN(CC(=O)Nc4c(C)cccc4C)C[C@@H]3C)ccc2s1 |  | < 10 | AUC [9]: 278 ng·h/mL; half-life [10]: 372 min; bioavailability [11]: 5% |
| 0.11 | Cc1nc2cc(OC[C@H](O)CN3CCN(CC(=O)Nc4c(C)cccc4C)CC3(C)C)ccc2s1 |  | < 10 | AUC [12]: 265 ng·h/mL; half-life [13]: 252 min; bioavailability [14]: 13% |
